Active and inactive are the calls of the source. No cut-off for these calls is given here.
Columns and labels:
[1] = target: T1, Luciferin 4-monooxygenase (Photinus pyralis, UniProt P08659); experiment: Inhibition of Photinus pyralis luciferase by PK-Light assay
[2] = target: T1, Luciferin 4-monooxygenase; experiment: Inhibition of Photinus pyralis luciferase
[3] = target: T1, Luciferin 4-monooxygenase; experiment: Inhibition of Photinus pyralis luciferase by Easy lite assay
Outline: (§1)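 Detection by 2 µL of EasyLite or Kinase-Glo reagent (Kinase-Glo containing P. pennsylvanica luciferase). 1536-well luminescence. 16 two-fold concentrations, duplicate wells, repeated on two or three days.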

[4] = target: T2, Luciferin 4-monooxygenase (Photuris pensylvanica, UniProt Q27757); experiment: (§2) Inhibition of luciferase Photuris pennsylvanica by Promega Kinase-Glo assay; outline: as §1
T2 sequence (Q27757 whole entry): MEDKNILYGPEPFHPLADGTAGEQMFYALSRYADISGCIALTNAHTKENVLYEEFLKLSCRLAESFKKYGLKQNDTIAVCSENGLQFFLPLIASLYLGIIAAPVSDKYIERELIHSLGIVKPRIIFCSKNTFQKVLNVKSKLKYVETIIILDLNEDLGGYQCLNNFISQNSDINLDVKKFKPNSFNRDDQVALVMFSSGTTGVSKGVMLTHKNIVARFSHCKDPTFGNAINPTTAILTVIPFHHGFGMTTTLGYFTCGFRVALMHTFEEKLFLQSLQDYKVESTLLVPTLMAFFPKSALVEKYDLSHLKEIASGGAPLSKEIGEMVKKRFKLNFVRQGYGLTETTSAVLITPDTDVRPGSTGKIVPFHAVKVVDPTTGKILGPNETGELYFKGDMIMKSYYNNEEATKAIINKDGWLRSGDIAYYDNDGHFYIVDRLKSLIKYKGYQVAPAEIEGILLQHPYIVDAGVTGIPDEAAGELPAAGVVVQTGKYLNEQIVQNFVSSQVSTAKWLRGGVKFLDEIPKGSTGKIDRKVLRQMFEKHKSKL

[5] = target: T1, Luciferin 4-monooxygenase; experiment: (§3) Inhibition of Photinus pyralis luciferase by Steady-Glo reporter gene assay
Outline: (§4)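 5 nM purified P. pyralis luciferase in SteadyGlo or BrightGlo reporter-gene reagent; no extra ATP or D-luciferin added. 1536-well luminescence. Curves from 16 two-fold concentrations in duplicate, repeated on two or three separate days.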

[6] = target: T1, Luciferin 4-monooxygenase; experiment: (§5) Inhibition of Photinus pyralis luciferase by BrightGlo reporter gene assay; outline: as §4
[7] = target: Luciferin 4-monooxygenase (Photinus pyralis) (UniProt P08659); experiment: as §3; outline: as §4
[8] = target: Luciferin 4-monooxygenase (Photinus pyralis) (UniProt P08659); experiment: as §5; outline: as §4
[9] = Inhibition of Renilla reniformis luciferase
[10] = target: T3, Luciferin 4-monooxygenase (Photuris pensylvanica) (UniProt Q27757); experiment: as §2; outline: as §1
T3 sequence (whole entry): T2 sequence (Q27757 whole entry)

[11] = target: Luciferin 4-monooxygenase (Photinus pyralis) (UniProt P08659); experiment: Inhibition of Photinus pyralis luciferase at 0.04 uM
[12] = target: T3, Luciferin 4-monooxygenase (Photuris pensylvanica); experiment: Inhibition of Photuris pennsylvanica luciferase at 57 uM by Promega Kinase-Glo assay
[13] = target: Luciferin 4-monooxygenase (Photinus pyralis) (UniProt P08659); experiment: Inhibition of Photinus pyralis luciferase at 1 uM
[14] = target: Luciferin 4-monooxygenase (Photinus pyralis) (UniProt P08659); experiment: Inhibition of Photinus pyralis luciferase at 3 uM

T1 sequence (P08659 whole entry): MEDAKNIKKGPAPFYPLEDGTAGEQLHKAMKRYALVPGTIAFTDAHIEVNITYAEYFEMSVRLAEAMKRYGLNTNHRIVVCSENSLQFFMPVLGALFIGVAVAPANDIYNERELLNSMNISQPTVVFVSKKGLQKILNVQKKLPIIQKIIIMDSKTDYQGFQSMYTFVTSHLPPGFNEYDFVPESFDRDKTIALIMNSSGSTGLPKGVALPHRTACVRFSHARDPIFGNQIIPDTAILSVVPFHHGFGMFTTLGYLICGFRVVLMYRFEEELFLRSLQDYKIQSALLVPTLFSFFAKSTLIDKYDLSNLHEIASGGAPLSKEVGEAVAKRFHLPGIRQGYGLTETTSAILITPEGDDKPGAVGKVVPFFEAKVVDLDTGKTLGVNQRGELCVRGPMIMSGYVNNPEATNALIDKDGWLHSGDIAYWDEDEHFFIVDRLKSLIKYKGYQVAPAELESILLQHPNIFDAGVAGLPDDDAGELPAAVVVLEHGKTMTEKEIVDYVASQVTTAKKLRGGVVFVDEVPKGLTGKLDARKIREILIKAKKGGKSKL
Chain of Luciferin 4-monooxygenase (Photinus pyralis) (P08659 whole entry): as above

| SMILES | IC50 [1] [nM] | IC50 [2] [nM] | IC50 [3] [nM] | IC50 [4] [nM] | IC50 [5] [nM] | IC50 [6] [nM] | Activity [7] | Activity [8] | IC50 [9] [nM] | Activity [10] | inhibition [11] [%] | Activity [12] | inhibition [13] [%] | inhibition [14] [%] |
| --- | --- | --- | --- | --- | --- | --- | --- | --- | --- | --- | --- | --- | --- | --- |
| COc1ccc2nc(NC(=O)c3ccoc3C)sc2c1 | 2100 | 1200 | 4500 | 3600 | 10300 | 5900 |  |  |  |  |  |  |  |  |
| CCOc1ccc(-c2cc(C(=O)N3CCN(c4ccccn4)CC3)c3ccccc3n2)cc1 |  |  |  |  |  |  | inactive | inactive | 11000 |  |  |  |  |  |
| COc1cccc(-c2cc(=O)c3ccccc3o2)c1N | 6400 | 6200 | 11000 |  | > 100000 | 60000 |  |  |  | inactive |  |  |  |  |
| CCOc1ccc2nc(NC(=O)c3ccoc3C)sc2c1 | 4200 | 650 | 5700 | 3800 | 3600 | 4000 |  |  |  |  |  |  |  |  |
| Cc1ccc2nc(NC(=O)c3cccs3)sc2c1 | 1400 | 500 | 1700 | > 50000 | 6900 | 6700 |  |  |  |  |  |  |  |  |
| CN(C)c1ccc(N/C=C\C(=O)c2ccccc2)cc1 | 600 | 210 | 400 | 3200 | 600 | 700 |  |  | 11000 |  |  |  |  |  |
| CN1CCN(C(=O)COc2ccc(-c3nc4ccccc4s3)cc2)CC1 | 900 | 300 | 400 |  | 1000 | 6500 |  |  |  | inactive |  |  |  |  |
| Cc1ccc(-c2nc(-c3ccccc3)no2)c(Cl)c1 | 500 | 150 | 400 | 10500 | 160 | 300 |  |  |  |  |  |  |  |  |
| Clc1cccc(-c2nc(-c3ccccn3)no2)c1 | 2100 | 500 | 700 | 7400 | 1500 | 1200 |  |  | > 50000 |  |  |  |  |  |
| CCOc1ccc2nc(NC(=O)Nc3cccs3)sc2c1 | 1450 | 600 | 2100 |  | 12000 | 11300 |  |  |  | inactive |  |  |  |  |
| O=c1cc(-c2ccccc2O)oc2ccc3ccccc3c12 | 700 | 50 | 200 | 14000 | 60 | 90 |  |  |  |  |  |  |  |  |
| Brc1ccc(-c2nc(-c3ccccn3)no2)o1 | 13000 | 3200 | 5100 | 12000 | 2600 | 12000 |  |  |  |  |  |  |  |  |
| COc1ccc(C(=O)NC(=O)Nc2cc(C)ccn2)cc1 | 980 | 410 | 370 | 6900 | 1200 | 1000 |  |  |  |  |  |  |  |  |
| c1ccc(-c2noc(-c3ccc4ccccc4c3)n2)nc1 | 220 | 100 | 220 | 11300 | 200 | 200 |  |  | 25000 |  |  |  |  |  |
| Cc1cccc(/C=C/c2ccccc2)n1 | 17000 | 4300 | 11000 | > 50000 | > 100000 | 24000 |  |  |  |  |  |  |  |  |
| O=C(/C=C\Nc1ccccc1Br)c1ccccn1 | 170 | 80 | 170 | 10000 | 200 | 80 |  |  | > 50000 |  |  |  |  |  |
| CCN(CC)c1ccc2cc(-c3nc4ccccc4[nH]3)c(=O)oc2c1 | 380 | 240 | 14000 | 16000 | 120 | 400 |  |  | 5300 |  | 100 |  |  |  |
| COc1ccc(C(=O)Nc2ccc(C)cn2)c(OC)c1 | 250 | 80 | 280 | 14200 | 500 | 200 |  |  |  |  |  |  |  |  |
| CCOC(=O)N1CCN(C(=O)c2cc(-c3ccc(OCC)cc3)nc3ccccc23)CC1 | 1400 | 900 | 1000 | > 50000 |  |  | inactive | inactive | 20000 |  |  |  |  |  |
| O=C(N/N=C/c1ccccc1O)c1ccccc1O | 2500 | 800 | 3600 |  | 20000 | 2600 |  |  |  | inactive |  |  |  |  |
| Cc1ccc(C(=O)Nc2nc3ccc(S(C)(=O)=O)cc3s2)s1 | 5400 | 1100 | 3200 |  | 10000 | 13300 |  |  |  | inactive |  | inactive |  |  |

| SMILES | IC50 [1] [nM] | IC50 [2] [nM] | IC50 [3] [nM] | IC50 [4] [nM] | IC50 [5] [nM] | IC50 [6] [nM] | Activity [7] | Activity [8] | IC50 [9] [nM] | Activity [10] | inhibition [11] [%] | Activity [12] | inhibition [13] [%] | inhibition [14] [%] |
| --- | --- | --- | --- | --- | --- | --- | --- | --- | --- | --- | --- | --- | --- | --- |
| O=C(/C=C\Nc1ccccn1)c1ccc(Cl)cc1 | 4100 | 2000 | 4700 |  | 500 | 1200 |  |  |  | inactive |  |  |  |  |
| O=C(/C=C\Nc1cccc(F)c1)c1ccc2c(c1)OCO2 | 1200 | 300 | 1200 | > 50000 | 900 | 1900 |  |  |  |  |  |  |  |  |
| Cc1ccc(-c2cc(C(=O)N3CCN(c4ncccn4)CC3)c3ccccc3n2)cc1 |  |  |  |  |  |  | inactive | inactive | > 25000 |  |  |  |  |  |
| CCN(CC)c1ccc2cc(-c3nc4ccccc4n3C)c(=O)oc2c1 |  |  |  |  |  |  |  |  |  |  |  |  | 28 |  |
| Clc1ccc(-c2nc(-c3ccccn3)no2)cc1Cl | 4100 | 840 | 1900 | 19000 | 3300 | 3900 |  |  |  |  |  |  |  |  |
| Cc1ccc(C(=O)Cn2c3c(sc2=N)CCCC3)cc1 | 1100 | 320 | 1800 |  | 2800 | 600 |  |  |  | inactive |  |  |  |  |
| O=C(/C=C\Nc1ccc(F)cc1)c1ccco1 | 3600 | 1000 | 1100 | 14200 | 4000 | 3600 |  |  |  |  |  |  |  |  |
| CCOc1ccc(-c2cc(C(=O)N3CCN(C)CC3)c3ccccc3n2)cc1 | 2400 | 1300 | 1100 | > 50000 |  |  | inactive | inactive | > 25000 |  |  |  |  |  |
| C[C@@H](C(=O)O)c1ccc(N2Cc3ccccc3C2=O)cc1 [(R)-INDOPROFEN] | 4700 | 200 | 3600 | > 50000 | 10000 | 5300 |  |  |  |  |  |  |  |  |
| CCOc1ccc(-c2cc(C(=O)N3CCC4(CC3)OCCO4)c3ccccc3n2)cc1 | 1400 | 700 | 1000 | > 50000 |  |  | inactive | inactive | 11000 |  |  |  |  |  |
| Clc1cccc(/C=N\C=N\c2cccc(Cl)c2)c1 | 7800 | 4500 | 11400 |  |  |  | inactive | inactive | > 50000 | inactive |  |  |  |  |
| Cc1ccc(-c2noc(-c3ccccc3Br)n2)cc1 | 3300 | 1000 | 2300 |  | 11000 | 12000 |  |  |  | inactive |  |  |  |  |
| O=c1c2ccccc2cnn1-c1nc2ccccc2s1 | 200 | 300 | 150 | 5100 | 600 | 700 |  |  |  |  |  |  |  |  |
| c1ccc(-c2noc(-c3ccc4ccccc4c3)n2)cc1 | 1600 | 400 | 2100 |  | 1400 | 2600 |  |  |  | inactive |  |  |  |  |
| Cc1cccc(C#Cc2ccccc2)n1 | 6600 | 4700 | 7400 |  | > 100000 | 30000 |  |  |  | inactive |  |  |  |  |
| Cc1ccc(-c2nc(-c3ccccn3)no2)cc1Cl | 2100 | 220 | 800 | 22000 | 1600 | 1400 |  |  |  |  |  |  |  |  |
| CCOc1ccc(NC(=O)c2ccccc2OC)cc1 | 2800 | 600 | 1500 |  | > 50000 | 8300 |  |  |  | inactive |  |  |  |  |
| CC(C)(C)C(=O)Nc1ccc(NC(=O)c2cccc(O)c2)nc1 | 5000 | 700 | 800 | > 30000 | 800 | 7200 |  |  |  |  |  |  |  |  |
| CS(=O)(=O)c1ccc2nc(NC(=O)c3cccs3)sc2c1 | 6100 | 1100 | 1300 | 9500 | 2500 | 3200 |  |  |  |  |  |  |  |  |
| CN(C)c1ccc(/C=C2\C(=O)Nc3ccccc32)cc1 |  |  |  |  |  |  |  |  | 19000 | inactive |  |  |  |  |
| COc1ccc(-c2cc3ccc(OCc4nn[nH]n4)cc3oc2=O)cc1 | 5400 | 1100 | 3200 |  | 10000 | 13300 |  |  |  | inactive |  |  |  | 100 |
